Shown are actives, neighbours in structure and some others; about 3.7% of the full set was active somewhere.
KCNK9 block = inhibitors of human KCNK9 two-pore domain potassium channel; 310,000 tested, 1.2% active; Q9NPC2; AID 488922; B-score at 10 µM; HEK293 KCNK9, FluxOR thallium flux fluorescence; hits give low values;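 active = ratio B-score over 3 SD below the library mean, with starting fluorescence within 5 SD of its mean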;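 note: negative B-score means less thallium flux so channel inhibition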
KCNQ1 act = potentiates or activates the human KCNQ1 potassium channel; B-score at 10 µM; P51787; 310,000 tested, 0.35% active; CHO-K1 KCNQ1, thallium flux FluxOR fluorescence; hits give high values;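 active = fluorescence ratio B-score, a plate-corrected score, at least three library SD, with initial intensity B-score within 5 SD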
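Material: CHO-K1 cells stably expressing KCNQ1. Medium: assay buffer for compound exposure, DMSO matched across wells. Reagent: K+/Tl+ depolarizing stimulus. Compound dosing: single-concentration screen. Times: 37 °C overnight plating, 90-min dark dye load, 20-min compound pretreatment. Technique: FluxOR Tl+ flux fluorescence.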
KCNQ1 inh = human KCNQ1 channel inhibition; CHO-K1 KCNQ1, FluxOR thallium flux fluorescence; hits give high values; B-score at 10 µM; 310,000 tested, 1.3% active; AID 2642;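 active = compounds whose thallium flux B-score, printed positive for inhibition, exceeds three library SD while starting fluorescence stays within three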;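 note: channel opened by potassium depolarization with thallium stimulus after 20 min compound exposure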
KCNK3 block = human KCNK3 channel inhibition, primary screen | B-score at 10 µM | 340,000 tested, 0.84% active | CHO-KCNK3 thallium flux, FluxOR fluorescence; hits give low values;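 active = B-score under library mean minus 4 SD, starting fluorescence ratio at most library mean plus 5 SD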;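 note: more negative B-score means stronger inhibition of thallium flux through KCNK3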
hERG protect = hERG (human) protection from proarrhythmic block | CHO-hERG, FluxOR thallium flux, dofetilide IC70 present | activation (rescue from dofetilide block), less the hit threshold, % at 10 µM | AID 1511 | Q12809 | 310,000 tested, 0.51% active;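 active = activation above the mean of controls blocked by dofetilide plus 5 SD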;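 note: thallium influx through hERG after potassium depolarization seen as dye fluorescence rise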
Kir21 block = blocks the mouse Kir2.1 inward-rectifier potassium channel; P35561; 310,000 tested, 0.85% active; B-score at 10 µM; HEK293-Kir2.1, FluxOR thallium flux fluorescence; hits give low values;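 active = fluorescence ratio B-score at or below minus 3 SD of library scores, with starting-brightness B-score within 2 SD, cut at about -4.2 in these data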;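 note: channel flux triggered by added potassium and thallium sulfate stimulus; B-score of peak minus minimum fluorescence over baseline after thallium stimulus; more negative B-score means stronger Kir2.1 block with less thallium influx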
KCNQ1 block val = human KCNQ1 channel inhibition, validation assay. 1,600 tested, 93% active. KCNQ1 cell line, FluxOR thallium flux fluorescence. inhibition, % at 10 µM. AID 588353. shares compounds with KCNQ1 inh;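 active = primary screen active, with duplicate mean exceeding buffer control mean plus 3 SD of buffer wells, cut at about 28% in these data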;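 note: 0% = buffer control ratio and 100% = XE991 inhibitor control ratio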
CHO KCNQ1 ctr = activity in parental CHO cells lacking KCNQ1; fluorescence ratio (Tl flux) at 10 µM; shares compounds with KCNQ1 inh; AID 588366; parental CHO-K1, FluxOR thallium flux fluorescence ratio; hits give low values; zero means no signal rise above baseline; 1,600 tested, 21% active;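 active = mean of duplicate thallium-flux fluorescence ratios in parental host cells more than 5 SD below the buffer control mean, cut at about 0.38 in these data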;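 note: ratio is peak minus minimum fluorescence divided by baseline fluorescence; actives read low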
KCNQ1 APC inh = confirmation of human KCNQ1 potassium channel inhibitors by electrophysiology | shares compounds with KCNQ1 inh | KCNQ1-CHO cells, automated patch clamp current | calls only at 10 µM | 490 tested, 20% active;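 active = KCNQ1 current drop exceeding 3 SD of negative control wells, seen in both duplicate runs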;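 note: steady state current during a 2 s step from -80 to +40 mV; negative values mean current inhibition and positive values mean potentiation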
KCNQ2 spec = KCNQ1 inhibitor that also blocks rat KCNQ2 channel | shares compounds with KCNQ1 inh | KCNQ2 cells, FluxOR thallium flux fluorescence | inhibition, % at 10 µM | 1,600 tested, 71% active;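 active = mean percent inhibition of the KCNQ2 thallium signal more than 5 SD above the buffer-only control wells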;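 note: KCNQ2 expressed in CHO cells; 0% = buffer control wells and 100% = XE-991 inhibitor control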
Target sequence (O88943 whole entry, looked up): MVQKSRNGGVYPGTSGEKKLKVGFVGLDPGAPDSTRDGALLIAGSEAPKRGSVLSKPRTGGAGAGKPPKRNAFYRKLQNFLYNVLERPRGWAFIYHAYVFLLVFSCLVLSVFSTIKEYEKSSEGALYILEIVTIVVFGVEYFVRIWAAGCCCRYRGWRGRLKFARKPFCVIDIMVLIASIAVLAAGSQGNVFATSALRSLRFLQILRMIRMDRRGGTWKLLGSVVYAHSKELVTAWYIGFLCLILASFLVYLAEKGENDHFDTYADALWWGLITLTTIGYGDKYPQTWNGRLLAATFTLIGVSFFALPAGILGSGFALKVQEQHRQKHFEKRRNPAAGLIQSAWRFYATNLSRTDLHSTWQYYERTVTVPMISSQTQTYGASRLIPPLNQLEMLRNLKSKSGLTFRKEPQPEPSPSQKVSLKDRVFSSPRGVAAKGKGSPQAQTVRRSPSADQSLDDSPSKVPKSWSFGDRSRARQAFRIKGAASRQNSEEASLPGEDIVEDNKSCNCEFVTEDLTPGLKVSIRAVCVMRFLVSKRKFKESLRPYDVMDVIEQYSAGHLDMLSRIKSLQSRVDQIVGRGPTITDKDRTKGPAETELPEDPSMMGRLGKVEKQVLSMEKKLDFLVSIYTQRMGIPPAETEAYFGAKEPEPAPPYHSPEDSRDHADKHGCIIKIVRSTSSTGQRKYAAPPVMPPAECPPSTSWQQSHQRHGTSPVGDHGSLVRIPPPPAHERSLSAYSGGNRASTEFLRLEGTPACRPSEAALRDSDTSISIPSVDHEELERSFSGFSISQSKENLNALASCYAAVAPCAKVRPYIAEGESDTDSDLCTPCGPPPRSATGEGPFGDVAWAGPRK
KCNQ1-KCNE1 inh = KCNQ1 inhibitor that also blocks human KCNQ1/KCNE1 channel | shares compounds with KCNQ1 inh | KCNQ1/KCNE1 cells, FluxOR thallium flux fluorescence | inhibition, % at 10 µM | 1,600 tested, 77% active;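 active = mean percent inhibition of duplicate wells above the buffer-only control mean plus 3 SD of those controls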;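 note: 0% = buffer only wells and 100% = XE-991 inhibitor control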
KCNK9 block conf = human KCNK9 inhibitor confirmation; shares compounds with KCNK9 block; HEK293 KCNK9 cells, FluxOR thallium flux fluorescence; inhibition, % at 10 µM; 4,900 tested, 43% active; AID 492992;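 active = thallium signal inhibited by more than 5 SD of the compound-free buffer control wells, on both duplicate plates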;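 note: 0% = assay buffer control wells without compound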
Kir2-1 spec = tests whether KCNK9 modulators also affect mouse Kir2.1 | shares compounds with KCNK9 block | Kir2.1 cells, FluxOR thallium flux fluorescence | inhibition, % at 10 µM | 4,900 tested, 4% active | AID 492993;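 active = thallium signal drop more than 5 SD beyond the mean of the no-compound control wells, seen in both duplicate plates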;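 note: signal is fluorescence rise after thallium addition divided by baseline fluorescence; plate controls were assay buffer only for no effect and full block by chlorpromazine control for full effect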
KCNK9 uninduced = second check of KCNK9 modulator effects in non-induced HEK293 cells | AID 492997 | inhibition, % at 10 µM | shares compounds with KCNK9 block | FluxOR thallium flux | 4,900 tested, 40% active;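 active = thallium signal drop beyond 5 SD of the untreated control mean, on both duplicate plates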;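 note: plate controls were buffer only IC0 wells for no effect and SID17386958 at its maximal inhibitory level for full effect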
An asterisk follows results filed as active.

For O=C(Nc1ccc(Cl)c(Cl)c1)Nc1ccccc1NS(=O)(=O)c1cccs1 the results were KCNK9 block -13*, KCNQ1 act inactive, KCNQ1 inh 18*, KCNK3 block inactive, hERG protect -29, Kir21 block -0.13, KCNQ1 block val 114*, CHO KCNQ1 ctr 0.43, KCNQ1 APC inh inactive, KCNQ2 spec 77%*, KCNQ1-KCNE1 inh 43%*, KCNK9 block conf 44%*, Kir2-1 spec inactive and KCNK9 uninduced inactive.
Screening O=C(NC(=S)N1CCCCC1CO)c1cccs1 (stereo not drawn) returned KCNK3 block inactive.
`O=C(NCc1cccc2[nH]ccc12)C1CCC(=O)N(CCc2ccc(Cl)cc2)C1` (stereo not drawn) gave KCNK9 block inactive, KCNQ1 act inactive, KCNQ1 inh inactive, KCNK3 block inactive, hERG protect -12 and Kir21 block -0.16.
For O=[N+]([O-])c1ccc(Sc2cccc[n+]2[O-])c2nonc12 the results were KCNK9 block -16*, KCNQ1 act inactive, KCNQ1 inh 18*, KCNK3 block -14*, hERG protect -52, Kir21 block -6.3*, KCNQ1 block val 140*, CHO KCNQ1 ctr 0.26*, KCNQ2 spec inactive, KCNQ1-KCNE1 inh active, KCNK9 block conf 74%*, Kir2-1 spec 66%* and KCNK9 uninduced 78%*.
CCCc1nc(SCC(=O)N2CCC(Cc3ccccc3)CC2)c2c(=O)n(C)c(=O)n(C)c2n1 was read as KCNK9 block inactive, KCNQ1 act inactive, KCNQ1 inh 6*, KCNK3 block inactive, hERG protect -34, Kir21 block -0.4, KCNQ1 block val 98*, CHO KCNQ1 ctr 0.41, KCNQ2 spec inactive, KCNQ1-KCNE1 inh inactive, KCNK9 block conf inactive, Kir2-1 spec inactive and KCNK9 uninduced inactive.
For Cc1ccc(C)c(NC(=S)N2CCC(NC(=O)c3ccco3)CC2)c1 the results were KCNK9 block inactive, KCNQ1 act inactive, KCNQ1 inh inactive, KCNK3 block inactive, hERG protect -4 and Kir21 block 0.83.
For Cc1cccc(N2CCN(C(=O)COc3ccc4c(c3)CCC4)CC2)c1C the results were KCNK9 block inactive, KCNQ1 act inactive, KCNQ1 inh 6*, KCNK3 block inactive, hERG protect -10, Kir21 block -1.3, KCNQ1 block val 102*, CHO KCNQ1 ctr 0.46, KCNQ1 APC inh inactive, KCNQ2 spec 100%*, KCNQ1-KCNE1 inh 109%*, KCNK9 block conf inactive, Kir2-1 spec inactive and KCNK9 uninduced inactive.
`CCOC(=O)c1ccccc1NC(=O)C1CCN(c2ncnc3sc(C)c(C)c23)CC1` gave KCNK9 block inactive, KCNQ1 act inactive, KCNQ1 inh 10*, KCNK3 block -8.9*, hERG protect -11, Kir21 block -0.02, KCNQ1 block val 89*, CHO KCNQ1 ctr 0.41, KCNQ1 APC inh inactive, KCNQ2 spec 132%*, KCNQ1-KCNE1 inh 130%*, KCNK9 block conf inactive, Kir2-1 spec inactive and KCNK9 uninduced 32%*.
CCN(CC(=O)Nc1c(F)cccc1F)C(=O)c1cc2c(cc1Cl)N1CCCCCC1=NS2(=O)=O was read as KCNK9 block inactive, KCNQ1 act inactive, KCNQ1 inh inactive, KCNK3 block inactive, hERG protect -11 and Kir21 block 1.9.
For COc1ccc(-c2ocnc2C(=O)N2CCN(C(c3ccccc3)c3ccccc3)CC2)cc1 the results were KCNK9 block -14*, KCNQ1 act inactive, KCNQ1 inh 8*, KCNK3 block inactive, hERG protect -12, Kir21 block -0.1, KCNQ1 block val 80*, CHO KCNQ1 ctr 0.42, KCNQ2 spec 88%*, KCNQ1-KCNE1 inh 94%*, KCNK9 block conf 68%*, Kir2-1 spec inactive and KCNK9 uninduced 36%*.
Screening O=[N+]([O-])c1ccc(N/N=C\c2cccn2-c2ccccc2)nc1 returned KCNK9 block -12*, KCNQ1 act inactive, KCNQ1 inh inactive, KCNK3 block -9.8*, hERG protect -12, Kir21 block -0.42, KCNK9 block conf 65%*, Kir2-1 spec inactive and KCNK9 uninduced 62%*.
Screening CC(C)(C)c1ccc(SCCc2cccnc2)cc1 returned KCNK9 block inactive, KCNQ1 act inactive, KCNQ1 inh inactive, KCNK3 block inactive, hERG protect 0, Kir21 block -0.54, KCNK9 block conf inactive, Kir2-1 spec inactive and KCNK9 uninduced inactive.
`Oc1c(Br)cc(Br)c(/C=N/n2c(-c3ccccc3)n[nH]c2=S)c1Br` gave KCNK9 block inactive, KCNQ1 act inactive, KCNQ1 inh 7*, KCNK3 block inactive, hERG protect -6, Kir21 block 1.8, KCNQ1 block val 83*, CHO KCNQ1 ctr 0.45, KCNQ2 spec inactive, KCNQ1-KCNE1 inh inactive, KCNK9 block conf inactive, Kir2-1 spec inactive and KCNK9 uninduced inactive.
`Clc1ccc(C(c2nnnn2CCc2ccccc2)N2CCSCC2)cc1` (stereo not drawn) gave KCNK9 block -14*, KCNQ1 act inactive, KCNQ1 inh 7*, KCNK3 block inactive, hERG protect 1, Kir21 block 0.69, KCNQ1 block val 116*, CHO KCNQ1 ctr 0.42, KCNQ1 APC inh inactive, KCNQ2 spec 106%*, KCNQ1-KCNE1 inh 82%*, KCNK9 block conf 56%*, Kir2-1 spec inactive and KCNK9 uninduced 46%*.

Source: PubChem BioAssay (Johns Hopkins Ion Channel Center)
